Screens (PubChem BioAssay)
Calb biofilm kill = mixture kills Candida albicans biofilm cells; C. albicans biofilm persisters + clotrimazole, fluorescence viability; primary screen in compound mixtures of four per well; inhibition, % at 7.6 µM; 0.02% of 120,000 active;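 active = inhibition above 30.3% in the primary screen of four-compound pools, then above 30% when the compound was retested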;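 note: compounds exposed to preformed 24 h biofilms for 48 h; 0% = untreated biofilm control and 100% = clotrimazole plus chlorhexidine kill blank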
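System: C. albicans CAF4-2 wild-type biofilms; Medium: RPMI/MOPS medium, pH 7.0; Reagent: Clotrimazole, 50 µg/mL; Times: biofilm formation 24 h, compound exposure 48 h, 37 °C; Detection: 2-h Alamar Blue fluorescence, 535/590 nm excitation/emission; Evaluation: percent inhibition of biofilm viability.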
ABCB1 inh = inhibitors of human ABCB1 transporter, ABCG2 counter-screen; inhibition, % at 6.6 µM; AID 1326; P08183; 0.067% of 190,000 active; CCRF-Adr cells, JC-1 efflux, flow cytometry; in the data active = inhibition above about 40%;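 note: 0% = vehicle and 100% = reference inhibitor; higher value means more JC-1 retained so stronger ABCB1 efflux block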
Target sequence (P08183 whole entry, looked up): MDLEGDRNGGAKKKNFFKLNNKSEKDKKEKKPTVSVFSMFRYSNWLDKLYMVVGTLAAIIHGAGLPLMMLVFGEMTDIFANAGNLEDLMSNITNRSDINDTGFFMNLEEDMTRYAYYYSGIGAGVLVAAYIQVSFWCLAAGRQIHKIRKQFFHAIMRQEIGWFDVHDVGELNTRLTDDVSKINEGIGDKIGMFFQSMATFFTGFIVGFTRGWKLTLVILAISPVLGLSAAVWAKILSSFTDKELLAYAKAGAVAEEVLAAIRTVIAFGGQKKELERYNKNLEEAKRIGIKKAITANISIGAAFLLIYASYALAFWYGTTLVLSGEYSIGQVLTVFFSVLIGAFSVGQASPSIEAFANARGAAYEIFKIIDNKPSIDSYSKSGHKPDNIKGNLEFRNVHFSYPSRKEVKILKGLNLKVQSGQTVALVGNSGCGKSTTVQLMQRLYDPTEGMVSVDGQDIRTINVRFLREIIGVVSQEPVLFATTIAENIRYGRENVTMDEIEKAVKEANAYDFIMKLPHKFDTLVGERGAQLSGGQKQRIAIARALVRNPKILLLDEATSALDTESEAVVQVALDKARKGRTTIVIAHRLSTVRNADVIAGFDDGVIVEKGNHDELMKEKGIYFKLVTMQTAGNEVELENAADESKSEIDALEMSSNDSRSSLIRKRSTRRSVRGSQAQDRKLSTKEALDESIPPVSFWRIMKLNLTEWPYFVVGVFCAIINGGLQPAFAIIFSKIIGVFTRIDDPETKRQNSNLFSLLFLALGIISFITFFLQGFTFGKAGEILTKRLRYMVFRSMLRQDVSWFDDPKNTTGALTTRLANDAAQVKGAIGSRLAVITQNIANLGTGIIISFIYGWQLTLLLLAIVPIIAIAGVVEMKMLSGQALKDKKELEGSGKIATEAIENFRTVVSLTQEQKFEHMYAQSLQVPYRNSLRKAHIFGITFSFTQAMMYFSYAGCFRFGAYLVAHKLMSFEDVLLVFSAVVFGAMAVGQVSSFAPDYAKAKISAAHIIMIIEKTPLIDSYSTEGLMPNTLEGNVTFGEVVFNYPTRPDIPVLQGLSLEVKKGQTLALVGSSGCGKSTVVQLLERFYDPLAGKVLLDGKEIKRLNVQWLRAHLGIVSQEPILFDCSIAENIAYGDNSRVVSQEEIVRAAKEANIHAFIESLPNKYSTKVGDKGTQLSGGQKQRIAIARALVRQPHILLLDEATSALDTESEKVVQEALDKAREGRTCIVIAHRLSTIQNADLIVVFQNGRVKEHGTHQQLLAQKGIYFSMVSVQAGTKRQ
TRPML3 ag = agonists of human TRPML3 channel; activation, % at 3 µM; Q8TDD5; AID 1448; HEK293 TRPML3-YFP, Fluo-8 calcium fluorescence; 100% = the carbachol control signal; 0.29% of 220,000 active;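 active = activation above its plate's cutoff, the mean activation of the plate's test wells plus 3 SD, cut at about 12% in these data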;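 note: 0% = DMSO only wells and 100% = carbachol wells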
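Test system: TRPML3-YFP stable HEK293 cells. Doses: single point at 3 µM. Incubation: dye loading 1 h 37 °C then 30 min ambient, 125 s read. Signal: Fluo-8 calcium dye fluorescence, ex 470-495, em 515-575 nm. Measure: percent activation from peak-to-basal fluorescence ratio, scaled between DMSO and carbachol.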
ABCG2 inh = blocks JC-1 efflux by human ABCG2 transporter. 0.1% of 190,000 active. IgMXP3 cells, flow cytometry. inhibition, % at 6.6 µM. Q9UNQ0;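 active = inhibition above 80%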;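 note: 0% = DMSO and 100% = nicardipine control wells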
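test system = two drug-resistant human cell lines, ABCG2 and ABCB1 | amount = 3 million cells/mL final, two lines in 1:1 ratio | reagent = JC-1 transporter substrate | doses = one concentration, 6.6 µM final | incubation = 10 min at 25 °C | signal = flow cytometric JC-1 green MFI at 530 nm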
TRPN1 ag = agonists of zebrafish TRPN1 channel. HEK293 zebrafish TRPN1-YFP, Fluo-8 calcium fluorescence; 100% = response to 87 µM carbachol. activation, % at 3 µM. 0.18% of 220,000 active. AID 1424;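 active = activation above its plate's cutoff, the mean activation of test wells on that plate plus 3 SD, cut at about 19% in these data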;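 note: 0% = DMSO alone and 100% = 87 µM carbachol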
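Material – zebrafish TRPN1-YFP in HEK293 cells · Doses – 3 µM single point · Schedule – dye 1 h 37 °C plus 30 min RT · Signal – Fluo-8 calcium fluorescence, excitation 470-495 nm, emission 515-575 nm · Read-out – % activation versus carbachol response · Control set – carbachol high, DMSO low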
ROMK mod = human ROMK K+ channel modulation, primary screen. AID 1918. B-score at 10 µM. P48048. Tet-inducible ROMK, thallium flux fluorescence; actives lie on both sides. 2% of 130,000 active;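 active = signal ratio slope over the read window, or its plate-corrected B-score, at least 3 SD from the plate mean, either direction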;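 note: B-score of the F/F0 ratio slope over 7 to 12 s after thallium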
ROMK hit retest = human ROMK channel modulation, retest confirmation | shares compounds with ROMK mod | ROMK thallium flux, fluorescence ratio; stronger effect = lower value | normalized thallium flux (F/F0 slope) at 10 µM | 54% of 3,000 active;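 active = Flux at 10 µM at least 3 SD below or above vehicle control mean in one or both replicates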
The depositor's hits bear a star; u = inconclusive; x = not tested or not shown. This is one part of a sample in which hits are shown more often than they occur.

SMILES	Calb biofilm kill	ABCB1 inh	TRPML3 ag	ABCG2 inh	TRPN1 ag	ROMK mod	ROMK hit retest
Cc1nc2ccc(NC(=O)c3cccc(S(=O)(=O)N(C)c4ccccc4)c3)cc2s1	13	0	1	16	4	-1.4	x
COc1ccc2occ(C(=O)c3coc4ccc(O)c(CN(C)C)c34)c2c1	x	1	0	1	3	x	0.061*
CCOC(=O)c1cnn(-c2ccccc2)c1-n1cccc1C(=O)C(=O)N(C)C	15	0	1	-1	0	0.94	x
CN(C)c1ccc(/C=N/NC(=O)CCCO)cc1	7	1	1	-2	2	x	x
Cn1cnc2cc(NC(=O)c3ccc(Cl)cc3)ccc21	x	0	0	9	1	x	0.082
COC(=O)C1CCN(C2CC(=O)N(c3cc(C)cc(C)c3)C2=O)CC1 (centres undefined)	-3	0	0	0	-2	1.7	x
O=c1c2ccccc2nnn1COc1ccc(Cl)cc1Br	7	1	0	5	0	-0.64	x
COc1ccccc1-n1cc(C(=O)NCC(=O)NCc2ccc(F)cc2)c2ccccc2c1=O	30	0	0	5	0	3.1*	0.085
Cn1cc(/C=C(\C#N)C(=O)Nc2ncc(Cc3cccc(Cl)c3)s2)c2ccccc21	-6	-1	0	-2	0	-2.4*	0.059*
O=S(=O)(NC1CCCC1)c1ccc(S(=O)(=O)N(Cc2cccs2)CC2CCCO2)cc1 (centres undefined)	x	2	-1	5	-1	-3.1*	0.073
CCOC(=O)c1cc(-c2ccc(Cl)cc2)nc2c1c(=O)[nH]c(=O)n2CCOC	11	2	0	19	-1	0.095	x
Clc1ccc(-c2c[n+](Cc3ccc(Br)cc3)c3n2CCCCC3)cc1	20	x	0	x	-1	-4.2*	0.075
COc1ccccc1N1CCN(C(=O)NC23CC4CC(CC(C4)C2)C3)CC1	7	0	1	-2	2	x	x
O=C(c1cnsn1)N1CCN(c2ccccn2)CC1	x	0	0	1	2	1.6*	0.073
Cc1cccn2c(=O)c(C=O)c(N3CC(C)OC(C)C3)nc12 (centres undefined)	25	1	1	4	2	-0.27	x
CCOC(=O)c1nc2sc3c(c2c(=O)n1C(C)C(=O)OCC)CCCC3 (centres undefined)	5	2	0	12	-2	x	x
COC(=O)c1cnn(-c2ccccc2)c1-n1cccc1C=O	7	1	0	1	2	-5.7*	0.077
O=C(Cc1cccs1)N(CC1CCCO1)C1(C(=O)NC2CCCC2)CCCCC1 (centres undefined)	4	0	-1	0	-2	-1.8*	u
Cc1cc(C)nc(SCC(=O)c2cc3ccccc3oc2=O)n1	x	1	1	8	0	-4.1*	0.06*
CCOC(=O)COc1cccc2c(=O)n(CC(=O)NCc3ccccc3)ccc12	18	x	0	x	1	4.7*	0.088
CCCNC(=O)NS(=O)(=O)c1ccc(Cl)cc1	10	0	0	0	1	x	x
COc1ccc(CN2CCN(Cc3csc(C(C)=O)c3)CC2CCO)c(C)c1C (centres undefined)	-1	-2	1	-6	3	-0.92	x
S=C(NCCc1ccccc1)N1CCN(C23CC4CC(CC(C4)C2)C3)CC1	10	2	1	8	5	-7.9*	u
N#C/C(=N\Nc1cccc2ccccc12)c1nnc2n1CCCCC2	24	1	0	4	0	x	0.059*
COC(=O)c1cnn(-c2ccccc2)c1C(OC)OC	0	x	0	x	-1	x	0.075
SMILES	Calb biofilm kill	ABCB1 inh	TRPML3 ag	ABCG2 inh	TRPN1 ag	ROMK mod	ROMK hit retest
O=Cc1ccc(-c2ccc([N+](=O)[O-])cc2Cl)o1	12	1	0	15	-1	0.58	x
Cc1cnnn1-c1ccc([N+](=O)[O-])cc1	20	-1	0	18	1	-3.2*	0.077
COc1ccc(CN2CCN(S(=O)(=O)c3ccc(NC(C)=O)cc3)CC2)c(OC)c1OC	2	0	0	-1	1	0.5	x
O=C(C[n+]1cccc2ccccc21)c1ccccc1	-2	0	1	1	0	0.43	x
COC(=O)/C=c1/s/c(=C(/C#N)C(=O)N2CCOCC2)n(-c2ccccc2)c1=O	x	0	0	1	2	-1.1	x
COc1ccccc1Oc1ccc(S(=O)(=O)NCc2ccccn2)cc1	x	0	3	-1	5	-2.7*	0.073
COC(=O)[C@@]1(Cc2ccc(F)cc2)[C@H]2c3cc(C(=O)N(C)C)n(CCc4ccc(OC)c(Br)c4)c3C[C@H]2CN1C(=O)c1ccccc1	17	15	0	8	0	-3.8*	0.056*
O=[N+]([O-])c1ccc(SCCO)nc1SCCO	-3	x	-1	x	0	x	x
CC1(C)CCc2cc(-c3ccnc(=S)[nH]3)ccc2O1	3	x	0	x	0	x	0.084
COc1nc(-c2cnccn2)sc1C	14	1	0	10	1	-0.91	x
COc1cc(C(=S)N2CCOCC2)ccc1OC(=O)/C=C/c1ccco1	12	1	0	4	-1	0.58	x
O=[N+]([O-])c1ccc(NC(=S)NCCc2ccc(Cl)cc2)cc1	x	0	11	3	17	x	x
CCN1CCCC1CN(Cc1cc2ccc(C)cc2[nH]c1=O)C(=S)Nc1cccc(OC)c1 (centres undefined)	11	3	1	0	1	x	x
CC(c1ccccc1)N1C(=O)CC(Sc2ncccc2C(=O)O)C1=O (centres undefined)	x	0	1	2	1	0.9*	0.087
CC(C)/C=N\NC(=O)CCCCC(=O)N/N=C/C(C)C	19	0	0	3	1	x	0.082
COc1ccc(C(C)=O)cc1CN1C(=O)NC2(CCCCC2)C1=O	x	1	0	6	-1	2*	0.082
CCc1ccc(-c2nc(CS(=O)CC(=O)O)c(C)o2)cc1 (centres undefined)	19	x	0	x	1	x	x
COC(=O)C1CCN(C(=O)CCCOc2ccccc2)CC1	x	2	1	4	0	x	x
Cc1ccc(-n2c3nc(=O)[nH]c(=O)c-3cc3cc([N+](=O)[O-])ccc32)cc1	24	0	1	3	2	-6.6*	0.038*
COc1cccc(/C=N/n2c(N)nc3ccccc32)c1OC	x	1	-1	5	-1	6.6*	0.11*
CC1(N(O)/C=C2\C=CC=CC2=O)CCCCC1=O (centres undefined)	16	x	1	x	1	1.5	x
